ChEMBL document CHEMBL1799922, “Synthesis and antimycobacterial activity of prodrugs of indeno[2,1-c]quinoline derivatives” (Eur J Med Chem, 2011)
Values after ≈ are worked out from the molar mass of the structure shown. Active and inactive are the calls of the source. The rule behind the calls is not given here.

How the values were obtained:
[1] = system: Mycobacterium tuberculosis; assay: Antimicrobial activity against Mycobacterium tuberculosis H37Rv ATCC 27294 after 16 to 24 hrs by microplate alamar blue assay; format: functional
Outline: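 M. tuberculosis H37Rv inoculum 2×10^5 cfu/mL (100 µL) added to twofold dilutions in Middlebrook 7H12 medium; final test range 128 µM to 0.5 µM from 12.8 mM DMSO stocks. Incubated 37 °C; day 7 Tween 80 plus Alamar Blue added, further 16-24 h at 37 °C. Fluorescence ex 530/em 590 nm; MIC = lowest concentration giving >90% fluorescence reduction versus replicate bacteria-only controls. Rifampin, isoniazid controls.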

[2] = Cytotoxicity against human U937 cells assessed as cell viability at 1.25 ug/ml after 72 hrs by MTT assay; format: cell-based, U-937; conditions: read-out: Activity
Outline: (§1)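 U937 human monocytic cells plated at 1 × 10^5 cells/mL and allowed to adhere for 1 h at 37 °C in 5% CO2. Non-adherent cells were washed off with RPMI 1640. Adherent cells were exposed to compound in triplicate, with medium alone as the live control and 3% Tween 20 as the dead control. MTT (5 mg/mL in PBS) was then added for 3 h at 37 °C. Formazan was dissolved in 0.4 M HCl/isopropanol and absorbance read at 600 nm. Results are expressed as % cell viability.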

[3] = Cytotoxicity against human U937 cells assessed as cell viability at 5 ug/ml after 72 hrs by MTT assay; format: cell-based, U-937; conditions: read-out: Activity; outline: as §1
[4] = Cytotoxicity against human U937 cells assessed as cell viability at 10 ug/ml after 72 hrs by MTT assay; format: cell-based, U-937; conditions: read-out: Activity; outline: as §1
[5] = Cytotoxicity against human U937 cells assessed as cell viability at 20 ug/ml after 72 hrs by MTT assay; format: cell-based, U-937; conditions: read-out: Activity; outline: as §1
Serum = assay: Stability of the compound in 80% human blood serum assessed as hydrolysis to 2-bromo-6-(1H-imidazol-1-yl)-7H-indeno[2,1-c]quinolin-7-one oxime at 1 mg after 24 hrs at 37 degC by LC-MS analysis; format: ADME, cell-free; set-up: scale not given: the % may be the effect or the level left
Outline: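 Enzymatic hydrolysis: 1 mg prodrug dissolved in 1 mL ethanol, then 200 µL preheated human blood serum diluted to 80% with 0.16 M phosphate buffer (pH 7.4) was added. Samples were kept at 37 °C (24 h) and centrifuged 10 min at 10,000 rpm. Remaining prodrug in the supernatant was monitored by TLC and LC-MS. t1/2 is the time to 50% hydrolysis.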

[6] = Stability of the compound in 10% aqueous ammonia buffer at pH 8 assessed as hydrolysis to 2-bromo-6-(1H-imidazol-1-yl)-7H-indeno[2,1-c]quinolin-7-one oxime at 1 mg at 37 degC by LC-MS analysis; format: physicochemical; set-up: scale not given: the % may be the effect or the level left
Outline: (§2)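 Chemical hydrolysis: 1 mg prodrug dissolved in 1 mL of 10% aqueous ammonia in methanol (pH 8) and held in a thermostatted water bath at 37 °C, up to 24 h. Conversion to the parent oxime was followed by TLC and LC-MS. t1/2 is the time to 50% hydrolysis.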

[7] = Octanol-water partition coefficient, log P of the compound at pH 7.4 at room temperature by UV spectrophotometric analysis; format: physicochemical
Outline: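 Shake-flask method at room temperature: 1-octanol and phosphate buffer (pH 7.4) were pre-saturated by shaking for 24 h. Compound at 10^-4 M in equal volumes of both phases was shaken vigorously for 1 h, left to stand 15 min, then centrifuged 10 min at 10,000 rpm. UV absorbance of each phase was read at 280 nm against blanks, and P was taken as the octanol/water absorbance ratio.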

[8] = Selectivity index, ratio CC50 for human U937 cells to MIC for Mycobacterium tuberculosis H37Rv ATCC 27294; format: functional, U-937
[9] = Half life in 10% aqueous ammonia buffer at pH 8 assessed as hydrolysis to 2-bromo-6-(1H-imidazol-1-yl)-7H-indeno[2,1-c]quinolin-7-one oxime at 37 degC by LC-MS analysis; format: physicochemical; outline: as §2

| Compound | MIC [1] | viability at 72 h, 1.25 ug/ml [2] [%] | viability at 72 h, 5 ug/ml [3] [%] | viability at 72 h, 10 ug/ml [4] [%] | viability at 72 h, 20 ug/ml [5] [%] | Activity (Serum) | Activity [6] | logD [7] | Selectivity Index [8] | half-life [9] [h] |
| --- | --- | --- | --- | --- | --- | --- | --- | --- | --- | --- |
| CC(C)C[C@H](NC(=O)OCC1c2ccccc2-c2ccccc21)C(=O)O/N=C1\c2ccccc2-c2c1c(N1CCN(c3ccccn3)CC1)nc1ccc(Br)cc21 | inactive |  |  |  |  |  |  |  |  |  |
| CC(C)(C)OC(=O)NC1(C(=O)O/N=C2\c3ccccc3-c3c2c(N2CCN(c4ccccn4)CC2)nc2ccc(Br)cc32)CCCC1 | inactive |  |  |  |  |  |  |  |  |  |
| CN(C)C(=O)O/N=C1\c2ccccc2-c2c1c(N1CCN(c3ccccn3)CC1)nc1ccc(Br)cc21 | 1.56 µg/mL (≈ 2.8 µM) | 100 | 100 | 68 | 47 | Not Active | Not Active | 2.3 | 88 |  |
| O=C(CCCCBr)O/N=C1\c2ccccc2-c2c1c(N1CCN(c3ccccn3)CC1)nc1ccc(Br)cc21 | 2.03 µg/mL (≈ 3.13 µM) | 99 | 94 | 79 | 80 | 10% | 95% | 1.5 | >20 | 96 |
| CCCC(=O)O/N=C1\c2ccccc2-c2c1c(N1CCN(c3ccccn3)CC1)nc1ccc(Br)cc21 | inactive |  |  |  |  |  |  |  |  |  |
| O=C(/C=C/c1ccco1)O/N=C1\c2ccccc2-c2c1c(N1CCN(c3ccccn3)CC1)nc1ccc(Br)cc21 | 6 µg/mL (≈ 9.89 µM) | 100 |  | 85 |  | Not Active | 95% | 1.4 |  | 96 |
| CCCCCCCCCCCCCCC(=O)OC1(C)c2ccccc2-c2c1c(-n1ccnc1)nc1ccc(Br)cc21 (stereo not drawn) | inactive |  |  |  |  |  |  |  |  |  |
| CCCC(=O)OC1(C)c2ccccc2-c2c1c(-n1ccnc1)nc1ccc(Br)cc21 (stereo not drawn) | inactive |  |  |  |  |  |  |  |  |  |
| O/N=C1\c2ccccc2-c2c1c(N1CCN(c3ccccn3)CC1)nc1ccc(Br)cc21 | 6.25 µg/mL (≈ 12.9 µM) | 100 | 100 | 56 | 49 |  |  | 3.3 | 71 |  |
| CCCCCCCCCCCC(=O)O/N=C1\c2ccccc2-c2c1c(N1CCN(c3ccccn3)CC1)nc1ccc(Br)cc21 | inactive |  |  |  |  |  |  |  |  |  |
| CCCCCCCC(=O)OC1(C)c2ccccc2-c2c1c(-n1ccnc1)nc1ccc(Br)cc21 (stereo not drawn) | 3.42 µg/mL (≈ 6.6 µM) | 87 | 72 | 52 | 17 | Not Active | 90% | 1.8 | 2.5 | 264 |
| CCCCCC(=O)O/N=C1\c2ccccc2-c2c1c(N1CCN(c3ccccn3)CC1)nc1ccc(Br)cc21 | 3.16 µg/mL (≈ 5.41 µM) | 96 | 86 | 85 | 87 | 5% | 95% | 2.1 | >13 | 576 |
| CCCCCCC(=O)OC1(C)c2ccccc2-c2c1c(-n1ccnc1)nc1ccc(Br)cc21 (stereo not drawn) | 0.42 µg/mL (≈ 0.833 µM) | 85 | 83 | 68 | 54 | Not Active | 86% | 1.7 | 40.2 | 312 |
| CCC(=O)O/N=C1\c2ccccc2-c2c1c(N1CCN(c3ccccn3)CC1)nc1ccc(Br)cc21 | 3.13 µg/mL (≈ 5.77 µM) | 83 | 88 | 81 | 83 | 13% | 95% | 2.7 | >13 | 144 |
| CCCCCCCCCC(=O)O/N=C1\c2ccccc2-c2c1c(N1CCN(c3ccccn3)CC1)nc1ccc(Br)cc21 | inactive |  |  |  |  |  |  |  |  |  |
| O/N=C1\c2ccccc2-c2c1c(-n1ccnc1)nc1ccc(Br)cc21 | < 0.39 µg/mL | 100 | 91 | 77 | 77 |  |  | 0.2 | >5 |  |
| CC(C)C[C@H](NC(=O)OC(C)(C)C)C(=O)O/N=C1\c2ccccc2-c2c1c(N1CCN(c3ccccn3)CC1)nc1ccc(Br)cc21 | inactive |  |  |  |  |  |  |  |  |  |

| Compound | MIC [1] | viability at 72 h, 1.25 ug/ml [2] [%] | viability at 72 h, 5 ug/ml [3] [%] | viability at 72 h, 10 ug/ml [4] [%] | viability at 72 h, 20 ug/ml [5] [%] | Activity (Serum) | Activity [6] | logD [7] | Selectivity Index [8] | half-life [9] [h] |
| --- | --- | --- | --- | --- | --- | --- | --- | --- | --- | --- |
| CSCC[C@H](NC(=O)OC(C)(C)C)C(=O)O/N=C1\c2ccccc2-c2c1c(N1CCN(c3ccccn3)CC1)nc1ccc(Br)cc21 | inactive |  |  |  |  |  |  |  |  |  |
| CCCCCCC(=O)O/N=C1\c2ccccc2-c2c1c(N1CCN(c3ccccn3)CC1)nc1ccc(Br)cc21 | inactive |  |  |  |  |  |  |  |  |  |
| CN(C)C(=O)OC1(C)c2ccccc2-c2c1c(-n1ccnc1)nc1ccc(Br)cc21 (stereo not drawn) | 6 µg/mL (≈ 12.9 µM) | 63 |  | 69 |  | Not Active | Not Active | 1.9 |  |  |
| CCCCC(=O)O/N=C1\c2ccccc2-c2c1c(N1CCN(c3ccccn3)CC1)nc1ccc(Br)cc21 | inactive |  |  |  |  |  |  |  |  |  |
| CC(=O)OC1(C)c2ccccc2-c2c1c(-n1ccnc1)nc1ccc(Br)cc21 (stereo not drawn) | 1.88 µg/mL (≈ 4.33 µM) | 94 | 90 | 63 | 35 | Not Active | 90% | 2.7 | 7.5 | 240 |
| CCCCCCCCCCCCCCC(=O)O/N=C1\c2ccccc2-c2c1c(N1CCN(c3ccccn3)CC1)nc1ccc(Br)cc21 | inactive |  |  |  |  |  |  |  |  |  |
| CC(C)[C@H](NC(=O)OCC1c2ccccc2-c2ccccc21)C(=O)O/N=C1\c2ccccc2-c2c1c(N1CCN(c3ccccn3)CC1)nc1ccc(Br)cc21 | 1.47 µg/mL (≈ 1.82 µM) | 85 | 89 | 81 | 80 | 7% | 96% | 1.8 | >27 | 24 |
| CCCCCCCCCCCCCC(=O)O/N=C1\c2ccccc2-c2c1c(-n1ccnc1)nc1ccc(Br)cc21 | inactive |  |  |  |  |  |  |  |  |  |
| CC(=O)O/N=C1\c2ccccc2-c2c1c(N1CCN(c3ccccn3)CC1)nc1ccc(Br)cc21 | inactive |  |  |  |  |  |  |  |  |  |
| CCC(=O)OC1(C)c2ccccc2-c2c1c(-n1ccnc1)nc1ccc(Br)cc21 (stereo not drawn) | inactive |  |  |  |  |  |  |  |  |  |
| CCCCCCCCC(=O)O/N=C1\c2ccccc2-c2c1c(N1CCN(c3ccccn3)CC1)nc1ccc(Br)cc21 | inactive |  |  |  |  |  |  |  |  |  |
| COc1nc2ccc(Br)cc2cc1[C@@H](c1ccccc1)[C@@](O)(CCN(C)C)c1cccc2ccccc12 [BEDAQUILINE] | 0.06 µg/mL (≈ 0.108 µM) |  |  |  |  |  |  |  |  |  |
| O=C(O/N=C1\c2ccccc2-c2c1c(N1CCN(c3ccccn3)CC1)nc1ccc(Br)cc21)C1CC1 | inactive |  |  |  |  |  |  |  |  |  |
| CC1(O)c2ccccc2-c2c1c(-n1ccnc1)nc1ccc(Br)cc21 (stereo not drawn) | 0.78 µg/mL (≈ 1.99 µM) | 93 | 64 | 64 | 37 |  |  | 1.7 | 4.3 |  |
| O=C(CNC(=O)OCC1c2ccccc2-c2ccccc21)O/N=C1\c2ccccc2-c2c1c(N1CCN(c3ccccn3)CC1)nc1ccc(Br)cc21 | 6 µg/mL (≈ 7.84 µM) | 68 |  | 73 |  | 29% | 90% | 1.4 |  | 36 |
| CCCCCCCCCCCCCC(=O)OC1(C)c2ccccc2-c2c1c(-n1ccnc1)nc1ccc(Br)cc21 (stereo not drawn) | inactive |  |  |  |  |  |  |  |  |  |
| CN(C)C(=O)O/N=C1\c2ccccc2-c2c1c(-n1ccnc1)nc1ccc(Br)cc21 | 0.27 µg/mL (≈ 0.584 µM) | 77 | 82 | 61 | 50 | Not Active | Not Active | 1.1 | 49 |  |
